Laboratory results reported in ChEMBL document CHEMBL1641407, “Imidazo[4,5-d]thiazolo[5,4-b]pyridine based inhibitors of IKK2: synthesis, SAR, PK/PD and activity in a preclinical model of rheumatoid arthritis” (Bioorg Med Chem Lett, 2011).

How the values were obtained:
Canis familiaris = experiment: Total AUC in dog at 2 mg/kg, iv; type: ADME, organism-based, Canis lupus familiaris; parameters: time AUCmax, dose 2 mg/kg, route intravenous; settings: in vivo
Procedure, shortened: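 Dogs received the compound intravenously only, in PEG400:water 80:20. Total plasma exposure (AUC_tot) is reported in nM h.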

[1] = Volume of distribution at steady state in rat at 2 mg/kg, iv and 10 mg/kg, po; type: ADME, organism-based; settings: in vivo, read-out: Vdss
[2] = Clearance in dog at 2 mg/kg, iv; type: ADME, organism-based, Canis lupus familiaris; parameters: dose 2 mg/kg, route intravenous; settings: in vivo
Procedure, shortened: (§1)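 Dog pharmacokinetics, iv dosing only, in vehicle PEG400:water 80:20.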

[3] = Mean residence time in rat at 2 mg/kg, iv and 10 mg/kg, po; type: ADME, organism-based; settings: in vivo
[4] = Half life in dog at 2 mg/kg, iv; type: ADME, organism-based, Canis lupus familiaris; parameters: dose 2 mg/kg, route intravenous; settings: in vivo; procedure, shortened: as §1
[5] = Tmax in rat at 2 mg/kg, iv and 10 mg/kg, po; type: ADME, organism-based; settings: in vivo
[6] = Cmax in mouse at 2 mg/kg, iv and 10 mg/kg, po; type: ADME, organism-based; settings: in vivo
[7] = Oral bioavailability in rat at 10 mg/kg; type: ADME, organism-based; settings: in vivo
[8] = target: T1, Inhibitor of nuclear factor kappa-B kinase subunit beta (Homo sapiens, UniProt O14920); experiment: Inhibition of IKK2
T1 sequence (O14920 whole entry): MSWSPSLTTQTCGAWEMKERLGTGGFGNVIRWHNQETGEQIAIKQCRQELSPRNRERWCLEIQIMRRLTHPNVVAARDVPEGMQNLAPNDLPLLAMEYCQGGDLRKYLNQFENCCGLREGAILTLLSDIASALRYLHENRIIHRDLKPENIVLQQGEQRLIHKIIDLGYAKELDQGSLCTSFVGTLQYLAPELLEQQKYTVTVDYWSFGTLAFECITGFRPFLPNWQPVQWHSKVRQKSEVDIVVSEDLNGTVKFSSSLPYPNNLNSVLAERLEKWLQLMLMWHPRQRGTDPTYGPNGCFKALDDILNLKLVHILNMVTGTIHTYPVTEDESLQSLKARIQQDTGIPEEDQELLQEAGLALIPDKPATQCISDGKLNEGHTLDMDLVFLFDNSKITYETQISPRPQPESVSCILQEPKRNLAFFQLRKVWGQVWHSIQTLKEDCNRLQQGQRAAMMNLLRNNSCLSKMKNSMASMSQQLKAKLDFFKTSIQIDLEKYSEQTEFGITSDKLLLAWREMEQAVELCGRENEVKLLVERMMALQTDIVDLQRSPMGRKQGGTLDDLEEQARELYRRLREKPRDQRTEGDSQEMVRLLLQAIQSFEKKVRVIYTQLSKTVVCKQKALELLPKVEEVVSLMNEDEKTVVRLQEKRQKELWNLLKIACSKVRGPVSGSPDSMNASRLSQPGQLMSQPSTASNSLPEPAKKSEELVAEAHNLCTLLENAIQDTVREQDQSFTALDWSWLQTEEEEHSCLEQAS
Procedure, shortened: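 IKK-2 added at room temperature to 50 µg/mL GST-IκBα with ATP in 25 mM Tris·HCl, pH 7.5, containing MgCl₂, phosphate salts, NaCl, KCl, 1 mM DTT, 5% glycerol and BSA. Stopped after 60 min with 33 mM EDTA. Phospho-IκBα read by fluorescence-polarization competition between an anti-phospho-IκBα antibody and a fluorescein-labelled phosphopeptide.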

Mus musculus = experiment: Antiarthritic activity in mouse assessed as decrease in collagen-induced arthritis at 60 mg/kg, po BID administered at time of second collagen challenge on day 25 measured on day 42; type: functional
Procedure, shortened: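 Collagen-induced arthritis in mice, n = 14–15 per group. Collagen priming injection on day 1, second collagen injection on day 25. Dosing 60 mg/kg by oral gavage twice daily, or vehicle, starting at the second injection. Read-out is the average gross clinical score per treatment group.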

[9] = target: Mitogen-activated protein kinase 10 (Homo sapiens) (UniProt P53779); experiment: Residual activity at JNK3 at 10 uM relative to control
Chain of Mitogen-activated protein kinase 10 (Homo sapiens) (P53779 whole entry): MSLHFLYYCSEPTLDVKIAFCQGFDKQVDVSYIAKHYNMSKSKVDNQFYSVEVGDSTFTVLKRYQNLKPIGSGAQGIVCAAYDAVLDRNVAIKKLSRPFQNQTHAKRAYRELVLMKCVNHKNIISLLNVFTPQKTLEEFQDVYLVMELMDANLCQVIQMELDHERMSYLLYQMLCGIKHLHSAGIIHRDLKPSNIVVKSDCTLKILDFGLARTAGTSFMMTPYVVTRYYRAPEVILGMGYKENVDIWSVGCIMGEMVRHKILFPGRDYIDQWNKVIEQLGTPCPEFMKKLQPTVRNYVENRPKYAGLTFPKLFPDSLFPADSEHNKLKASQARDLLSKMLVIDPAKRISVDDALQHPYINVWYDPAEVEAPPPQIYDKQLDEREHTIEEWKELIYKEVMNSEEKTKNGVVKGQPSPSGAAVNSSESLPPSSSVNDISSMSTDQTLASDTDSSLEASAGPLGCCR

[10] = target: Serine/threonine-protein kinase 16 (Homo sapiens) (UniProt O75716); experiment: Residual activity at STK16 at 10 uM relative to control
Chain of Serine/threonine-protein kinase 16 (Homo sapiens) (O75716 whole entry): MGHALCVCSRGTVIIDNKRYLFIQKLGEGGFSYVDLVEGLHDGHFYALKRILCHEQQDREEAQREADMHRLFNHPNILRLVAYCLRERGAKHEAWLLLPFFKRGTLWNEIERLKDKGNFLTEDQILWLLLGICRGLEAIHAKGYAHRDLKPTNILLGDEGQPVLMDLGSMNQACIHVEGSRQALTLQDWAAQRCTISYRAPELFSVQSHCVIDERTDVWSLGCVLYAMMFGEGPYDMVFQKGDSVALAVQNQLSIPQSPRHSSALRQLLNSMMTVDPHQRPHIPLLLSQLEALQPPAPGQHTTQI

[11] = target: Death-associated protein kinase 2 (Homo sapiens) (UniProt Q9UIK4); experiment: Residual activity at DAPK2 at 10 uM relative to control
Chain of Death-associated protein kinase 2 (Homo sapiens) (Q9UIK4 whole entry, looked up): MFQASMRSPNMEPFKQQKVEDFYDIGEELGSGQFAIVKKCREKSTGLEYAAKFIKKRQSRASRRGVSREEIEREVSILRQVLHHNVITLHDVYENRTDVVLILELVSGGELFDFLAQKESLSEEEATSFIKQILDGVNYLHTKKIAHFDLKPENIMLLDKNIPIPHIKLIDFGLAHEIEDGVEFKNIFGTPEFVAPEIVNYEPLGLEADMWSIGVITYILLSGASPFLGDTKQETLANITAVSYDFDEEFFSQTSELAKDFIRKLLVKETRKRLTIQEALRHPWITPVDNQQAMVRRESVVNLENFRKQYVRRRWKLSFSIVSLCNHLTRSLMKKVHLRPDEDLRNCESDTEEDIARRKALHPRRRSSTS

SMILES: CCNc1nc2sc(-c3cccc([C@H](C)NC(C)=O)c3)nc2c2c1ncn2C
- AUC (Canis familiaris): 1980 nM
- Vd [1]: 2.3 L/kg
- clearance [2]: 43 mL/min/kg
- MRT [3]: 2.1 h
- half-life [4]: 0.7 h
- Tmax [5]: 2 h
- Cmax [6]: 1330 nM
- bioavailability [7]: 88%
- IC50 [8]: 19 nM
- inhibition in vivo at 60 mg/kg (Mus musculus): 80%
- residual activity [9]: < 10%
- residual activity [10]: < 10%
- residual activity [11]: < 10%
